Assay [1] deals with T1, Renin (Homo sapiens, UniProt P00797).
T1 sequence (P00797 whole entry): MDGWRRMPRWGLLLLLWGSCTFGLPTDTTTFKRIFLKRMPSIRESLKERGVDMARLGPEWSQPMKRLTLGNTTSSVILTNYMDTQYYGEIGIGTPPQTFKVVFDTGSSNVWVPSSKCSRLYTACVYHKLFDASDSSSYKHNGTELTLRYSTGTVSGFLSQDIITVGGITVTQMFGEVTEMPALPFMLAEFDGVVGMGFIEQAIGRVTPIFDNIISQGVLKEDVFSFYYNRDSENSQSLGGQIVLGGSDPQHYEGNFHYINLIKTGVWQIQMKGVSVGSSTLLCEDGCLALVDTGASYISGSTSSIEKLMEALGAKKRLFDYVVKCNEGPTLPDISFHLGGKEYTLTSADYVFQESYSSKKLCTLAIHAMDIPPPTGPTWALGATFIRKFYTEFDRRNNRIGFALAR
As to the kind of experiment: In vitro inhibition of human plasma renin. It counts as cell-free. Summed up: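 Renin activity was measured in human plasma at pH 7.4, and the result is reported as IC50 in nM.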

For assay [2], the target named is T1, Renin. As to the kind of experiment: In vitro inhibition of purified human renal renin. Put shortly:
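The enzyme was human renal renin, purified and tested at pH 6.0. The read-out is IC50 in nM.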

For assay [3], the target named is T2, Cathepsin D (Bos taurus) (UniProt P80209).
T2 sequence (whole entry): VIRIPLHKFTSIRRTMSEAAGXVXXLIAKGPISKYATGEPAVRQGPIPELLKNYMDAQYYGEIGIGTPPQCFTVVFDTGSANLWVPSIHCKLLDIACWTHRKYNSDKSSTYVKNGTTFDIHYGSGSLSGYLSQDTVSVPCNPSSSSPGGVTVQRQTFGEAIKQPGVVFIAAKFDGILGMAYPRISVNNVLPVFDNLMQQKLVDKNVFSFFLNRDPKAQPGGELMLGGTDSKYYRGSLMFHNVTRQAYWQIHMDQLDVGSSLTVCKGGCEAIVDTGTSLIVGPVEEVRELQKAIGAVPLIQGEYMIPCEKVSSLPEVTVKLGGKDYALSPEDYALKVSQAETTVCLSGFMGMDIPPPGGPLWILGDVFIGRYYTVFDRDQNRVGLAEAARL
As to the kind of experiment: Percent inhibition against bovine cathepsin D at a concentration of 1 x 10 e-5 M and pH 3.

In assay [4] the target is Pepsin A (Sus scrofa) (UniProt P00791). The assay is described as follows: Percent inhibition against porcine pepsin at a concentration of 1 x 10 e-5 M and pH 2.
Assay [5] deals with T2, Cathepsin D (Bos taurus). As to the kind of experiment: Percent inhibition against bovine Cathepsin D at a concentration of 1 x 10 e-5 M and pH 3.

Pepsin A (Sus scrofa), sequence (P00791 60-385 limits assumed): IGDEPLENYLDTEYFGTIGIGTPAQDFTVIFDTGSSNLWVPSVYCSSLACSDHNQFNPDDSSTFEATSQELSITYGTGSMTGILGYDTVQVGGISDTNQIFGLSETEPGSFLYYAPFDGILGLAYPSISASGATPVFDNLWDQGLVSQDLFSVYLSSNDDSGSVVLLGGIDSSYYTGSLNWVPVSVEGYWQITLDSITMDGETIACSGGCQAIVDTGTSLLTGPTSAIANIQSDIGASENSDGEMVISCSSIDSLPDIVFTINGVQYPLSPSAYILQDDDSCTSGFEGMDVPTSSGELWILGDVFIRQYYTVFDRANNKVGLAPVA

Turning to `CCN1C[C@@H]([C@H](O)[C@H](CC2CCCCC2)NC(=O)[C@H](Cc2cnc[nH]2)NC(=O)[C@H](Cc2ccccc2)NC(=O)OC(C)(C)C)NS1(=O)=O`, the 50% inhibitory concentration (IC50) in assay [1] was 13 nM; in assay [2] it was 1.4 nM.
For `CCN1C[C@@H]([C@H](O)[C@H](CC2CCCCC2)NC(=O)[C@H](Cc2cnc[nH]2)NC(=O)[C@H](Cc2ccccc2)NC(=O)OC(C)(C)C)OC1=O` the same measures were 2.8 nM and 0.63 nM.
For `CC(C)CN1C[C@@H]([C@H](O)[C@H](CC2CCCCC2)NC(=O)[C@H](Cc2cnc[nH]2)NC(=O)[C@H](Cc2ccccc2)NC(=O)OC(C)(C)C)OC1=O` the same measures were 21 nM and 3 nM.
Turning to `CCN1C[C@@H]([C@H](O)[C@H](CC2CCCCC2)NC(=O)[C@H](Cc2c[nH]cn2)NC(=O)[C@H](Cc2ccccc2)NC(=O)OC(C)(C)C)OC1=O`, the inhibition was 21% in assay [3] and 0% in assay [4].
In the case of `C[C@@H]1CO[C@H]([C@H](O)[C@H](CC2CCCCC2)NC(=O)[C@H](Cc2c[nH]cn2)NC(=O)[C@H](Cc2ccccc2)NC(=O)OC(C)(C)C)C1`, the inhibition in assay [4] is 2%; in assay [5], 9%. For the same molecule, the IC50 in assay [1] came to 3 nM; in assay [2] it was 1.2 nM.
On to `CC(C)C[C@H](O)[C@H](O)[C@H](CC1CCCCC1)NC(=O)[C@H](Cc1c[nH]cn1)NC(=O)[C@H](Cc1ccccc1)NC(=O)OC(C)(C)C`, for which the inhibition in assay [4] and in assay [5] was 0% in each case.
Consider `CC(C)(C)OC(=O)N[C@@H](Cc1ccccc1)C(=O)N[C@@H](Cc1cnc[nH]1)C(=O)N[C@@H](CC1CCCCC1)[C@@H](O)[C@@H]1CNC(=O)O1`, for which the IC50 in assay [1] is 25 nM; in assay [2] it was 4.7 nM.
As to `C[C@H]1C[C@@H]([C@H](O)[C@H](CC2CCCCC2)NC(=O)[C@H](Cc2c[nH]cn2)NC(=O)[C@H](Cc2ccccc2)NC(=O)OC(C)(C)C)OC1=O`, the IC50 in assay [1] is 2.3 nM; in assay [2], 0.32 nM.
Regarding `CON1CC([C@H](O)[C@@H](CC2CCCCC2)NC(=O)[C@H](Cc2c[nH]cn2)NC(=O)[C@H](Cc2ccccc2)NC(=O)OC(C)(C)C)OC1=O` (single isomer, unassigned), in assay [2], it took 43 nM to reach half-maximal inhibition (IC50).
`CCCN1C[C@@H]([C@H](O)[C@H](CC2CCCCC2)NC(=O)[C@H](Cc2cnc[nH]2)NC(=O)[C@H](Cc2ccccc2)NC(=O)OC(C)(C)C)OC1=O`: the values for the IC50 in assay [1] and in assay [2] were 12 nM and 1 nM, respectively.
For `CN1C[C@@H]([C@H](O)[C@H](CC2CCCCC2)NC(=O)[C@H](Cc2c[nH]cn2)NC(=O)[C@H](Cc2ccccc2)NC(=O)OC(C)(C)C)OC1=O` the same measures were 8.8 nM and 1.4 nM.
As to `CCON1C[C@@H]([C@H](O)[C@H](CC2CCCCC2)NC(=O)[C@H](Cc2cnc[nH]2)NC(=O)[C@H](Cc2ccccc2)NC(=O)OC(C)(C)C)OC1=O`, the figures for the IC50 in assay [1] and in assay [2] were 17 nM and 1.3 nM, respectively.
For `CC(C)ON1C[C@@H]([C@H](O)[C@H](CC2CCCCC2)NC(=O)[C@H](Cc2c[nH]cn2)NC(=O)[C@H](Cc2ccccc2)NC(=O)OC(C)(C)C)OC1=O` the same measures were 26 nM and 1.4 nM.
With `CCN1C[C@@H]([C@H](O)[C@H](CC2CCCCC2)NC(=O)[C@H](Cc2cnc[nH]2)NC(=O)[C@H](Cc2ccccc2)NC(=O)OC(C)(C)C)NC1=O`, the IC50 in assay [1] is 11 nM; in assay [2] it was 1.2 nM.
Turning to `CC(C)(C)OC(=O)N[C@@H](Cc1ccccc1)C(=O)N[C@@H](Cc1c[nH]cn1)C(=O)N[C@@H](CC1CCCCC1)[C@@H](O)[C@@H]1CCNC(=O)O1`, the IC50 turned out to be 29 nM in assay [1] and 3.1 nM in assay [2].
Regarding `CC(C)N1C[C@@H]([C@H](O)[C@H](CC2CCCCC2)NC(=O)[C@H](Cc2cnc[nH]2)NC(=O)[C@H](Cc2ccccc2)NC(=O)OC(C)(C)C)OC1=O`, the IC50 in assay [1] was found to be 8.2 nM; in assay [2], 0.84 nM.
Consider `CON1C[C@@H]([C@H](O)[C@H](CC2CCCCC2)NC(=O)[C@H](Cc2cnc[nH]2)NC(=O)[C@H](Cc2ccccc2)NC(=O)OC(C)(C)C)OC1=O`, for which the IC50 in assay [1] came to 9.2 nM; in assay [2] it was 0.9 nM.
For `CC(C)(C)OC(=O)N[C@@H](Cc1ccccc1)C(=O)N[C@@H](Cc1cnc[nH]1)C(=O)N[C@@H](CC1CCCCC1)[C@@H](O)[C@@H]1CC(C)(C)C(=O)O1` the same measures were 2.8 nM and 0.89 nM.
For `CC(C)(C)OC(=O)N[C@@H](Cc1ccccc1)C(=O)N[C@@H](Cc1c[nH]cn1)C(=O)N[C@@H](CC1CCCCC1)[C@@H](O)[C@@H]1CN(CCO)C(=O)O1` the same measures were 7.4 nM and 0.7 nM.
For `C=C1C[C@@H]([C@H](O)[C@H](CC2CCCCC2)NC(=O)[C@H](Cc2c[nH]cn2)NC(=O)[C@H](Cc2ccccc2)NC(=O)OC(C)(C)C)OC1=O` the same measures were 21 nM and 0.71 nM.
Consider `CC(C)(C)OC(=O)N[C@@H](Cc1ccccc1)C(=O)N[C@@H](Cc1cnc[nH]1)C(=O)N[C@@H](CC1CCCCC1)[C@@H](O)[C@@H](O)CNC=O`, for which the IC50 in assay [1] was 63 nM; in assay [2] it was 8 nM.
`CC(C)(C)OC(=O)N[C@@H](Cc1ccccc1)C(=O)N[C@@H](Cc1cnc[nH]1)C(=O)N[C@@H](CC1CCCCC1)[C@@H](O)[C@@H](O)CN=[N+]=[N-]`: in assay [1], the IC50 turned out to be 9 nM.
With `CON1C[C@@H]([C@H](O)[C@H](CC2CCCCC2)NC(=O)[C@H](Cc2c[nH]cn2)NC(=O)[C@H](Cc2ccccc2)NC(=O)OC(C)(C)C)OC1=O`, the inhibition in assay [3] and in assay [4] was 0% throughout.
`CC(C)(C)OC(=O)N[C@@H](Cc1ccccc1)C(=O)N[C@@H](Cc1c[nH]cn1)C(=O)N[C@@H](CC1CCCCC1)[C@@H](O)[C@@H](O)CN=[N+]=[N-]`: the inhibition in assay [4] and in assay [5] was 0% throughout.

As usually defined, the IC50 is the concentration that inhibits the measured activity by half. The inhibition is how much of the control response was suppressed. Read a high inhibition as a strong effect.

The record behind these values is ChEMBL document CHEMBL1124786, “Potent, low molecular weight renin inhibitors containing a C-terminal heterocycle: hydrogen bonding at the active site” (J Med Chem, 1990).
